Only some compounds are listed: those with a hit (about 2.7% of all), similar ones and a draw of the others.
Wee1 degr inh: inhibitors of human Wee1 degradation | reporter increase, % at 5 µM | P30291 | AID 1321 | hit rate 1.2% among 220,000 | HeLa Luc-Wee1K328M stability, luciferase luminescence; 100% = proteasome inhibitor MG132 effect;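 active = activation above the mean of all tested compounds plus 3 SD, set per screening run, cut at about 8.8% in these data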;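 note: cells exposed to compound for 20 h before luminescence read; 0% = DMSO alone and 100% = MG132 at 30 µM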
TbHK1 inh: blocks Trypanosoma brucei hexokinase 1 activity; recombinant TbHK1, G6PDH-coupled NADH A340; inhibition, % at 10 µM; hit rate 0.11% among 220,000; AID 1430;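 active = inhibition of 50% or more in the single-dose primary screen; inactive = inhibition below 50%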
14-3-3 Bad PPI: disrupts binding of bovine 14-3-3 zeta to phospho-Bad peptide. TR-FRET 14-3-3zeta/Dy647-pBad peptide displacement, 1 h. inhibition, % at 21.7 µM. hit rate 0.71% among 220,000;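 active = inhibition above about 70%, limit read from the data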;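 note: 0% = full 14-3-3 plus peptide FRET controls and 100% = background without 14-3-3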
Target sequence (P63103 whole entry, looked up): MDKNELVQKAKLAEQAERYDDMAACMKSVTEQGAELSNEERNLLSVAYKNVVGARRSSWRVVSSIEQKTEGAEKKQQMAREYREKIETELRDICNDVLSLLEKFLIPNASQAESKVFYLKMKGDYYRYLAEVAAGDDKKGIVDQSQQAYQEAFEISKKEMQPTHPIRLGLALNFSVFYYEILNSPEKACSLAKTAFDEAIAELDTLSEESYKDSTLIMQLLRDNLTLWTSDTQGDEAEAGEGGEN
Mdm2 ligase inh: inhibitors of human Mdm2 E3 ubiquitin ligase; AID 1230; Q00987; cell-based MDM2 ubiquitination luciferase reporter, 2 h; 0 = plate control, 100 = twice control, blank-subtracted; hit rate 0.11% among 210,000; signal enhancement, % at 5 µM;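 active = signal enhancement of 30% or more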;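 note: luminescence tracks abundance of the self-degrading MDM2-luciferase fusion protein; higher signal means inhibition of MDM2 E3 ligase activity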
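Assay system: mammalian cells stably expressing self-ubiquitinating, self-degrading MDM2 E3–luciferase fusion. Quantity: 2000 cells in each well. Medium: DMEM culture medium. Compound dosing: single-point 5 µM. Timing: cell settling 4 h, compound treatment 2 h, both 37 °C. Technique: luciferase luminescence. Read-out basis: percent signal gain over controls, blank-subtracted. Benchmarks: plate controls and plate blanks.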
Hck-Nef inh: human Hck-Nef kinase inhibition. P08631. Recombinant Hck-YEEI plus Nef, Z-Lyte FRET kinase assay. inhibition, % at 20 µM. hit rate 0.68% among 220,000;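 active = Hck-Nef kinase inhibition above about 50%, limit read from the data; inactive = inhibition below that limit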;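 note: 0% = DMSO with Hck plus Nef and 100% = Hck alone without Nef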
* marks the source's active call; other numbers are inactive results; nt = not tested or not shown; [ ] = remark or other dose.

SMILES	Wee1 degr inh	TbHK1 inh	14-3-3 Bad PPI	Mdm2 ligase inh	Hck-Nef inh
CC1(C)Cc2nc(N3CCOCC3)c(C#N)cc2CO1	0.8	-4.2	-4.0	-8.6	-10.5
Cc1ccc(/C=C2/NC(=O)N(Cc3ccc(Br)cc3)C2=O)o1	2.4	-14.1	-14.7	31.8*	2.6
Cc1ccc(C(=O)/C=C/c2ccc(-c3ccc(C)cc3)o2)cc1	2.1	19.1	-17.5	-4.8	3.0
Cc1cccn2c(=O)c3cc(C(=O)NCc4ccco4)c(=N)n(CCc4ccccc4)c3nc12	-1.3	-7.5	14.9	nt	42.3
O=C(CCc1ccccc1)N1CCN(c2ccc(F)cc2)CC1	-0.4	-1.7	-4.1	-16.2	-17.5
O=C(Cc1cc(=O)oc2cc(O)ccc12)NCC1CCC(C(=O)O)CC1 (stereo not given)	0.8	-27.0	-3.5	-7.9	61.6*
CC(C)CNC(CC(=O)O)c1ccccc1 (stereo not given)	9.6*	-0.3	-4.4	-13.6	25.1
C=CCSc1nc(-c2ccc(OC)cc2)c(C#N)c(=O)n1CC=C	0.8	-18.0	-1.0	4.1	9.0
CCC1C/C(=C/c2ccco2)C(=O)/C(=C/c2ccco2)C1 (stereo not given)	-3.0	26.5	-9.3	4.1	61.5*
Cc1cc(=O)oc2cc(OC(=O)c3cncc(Br)c3)ccc12	0.8	-2.1	15.9	-11.8	68.8*
Cc1ccc(/C=N/NC(=O)NC23CC4CC(CC(C4)C2)C3)o1	10.3*	nt	nt	-11.2	nt
O=[N+]([O-])c1ccc(N2CCN(C(=S)Nc3ccc(F)cc3F)CC2)cc1	9.2*	-6.1	-10.8	2.8	-5.5
Cc1nc2sc(C(c3cccs3)N3CCN(c4cccc(Cl)c4)CC3)c(O)n2n1 (stereo not given)	11.3*	-15.8	-0.2	-0.6	-1.9
Cc1ccc(C(=O)C2C(=O)c3ccccc3C2=O)cc1	3.4	-24.2	81.8*	-3.8	0.9
CC(C)N1C(=O)C(O)(C2COC(C)(C)CC2=O)c2ccccc21 (stereo not given)	1.6	-1.3	70.7*	2.3	16.3
O=S(=O)(c1ccc(F)cc1)N1CCCN(c2nccc(C(F)(F)F)n2)CC1	9.5*	-9.1	9.8	-4.6	10.0
OCCN(Cc1ccccc1)Cc1ccc(Cl)cc1Cl	8.6	11.0	87.2*	-1.2	1.8
O=C(Nc1cccc(-c2nc3ccccc3s2)c1)c1ccc2c(c1)OCO2	0.2	-11.6	-2.5	-27.9	-0.7
O=C(Nc1cccc(-c2nc3cccnc3s2)c1)c1cccnc1Cl	1.3	-10.5	7.3	-8.4	19.6
CC1CCN(c2ccc(N3C(=O)C4CCCCC4C3=O)cc2[N+](=O)[O-])CC1 (stereo not given)	5.1	-3.8	-16.1	-3.3	3.1
Cc1nn(-c2ccccc2)c(Cl)c1/C=N/NC(=O)CCNc1n[nH]c(=O)[nH]c1=O	5.0	-11.9	-1.9	-4.2	-5.5
O=C(O)c1ccc(C(=O)c2ccc3c(c2)C(=O)N(CC2CCCO2)C3=O)cc1 (stereo not given)	10.3*	-3.5	-2.5	-1.7	19.2
Cc1nn(-c2ccccc2)c(Cl)c1/C=N/Nc1ccc(S(=O)(=O)Nc2ccccc2C(=O)O)cc1[N+](=O)[O-]	0.9	5.5	88.2*[fluorescence artefact?]	-8.8	16.3
O=CN1CCN(C(=O)c2ccc([N+](=O)[O-])cc2)CC1	-3.3	-1.5	6.1	-33.4	4.0
O=C(CN1C(=O)S/C(=C\c2ccc(Cl)cc2)C1=O)NNC(=O)c1ccccc1O	-0.9	-0.7	76.7*[fluorescence artefact?]	-8.8	5.5
SMILES	Wee1 degr inh	TbHK1 inh	14-3-3 Bad PPI	Mdm2 ligase inh	Hck-Nef inh
Cn1c(=O)c(C(=O)COC(=O)c2cc(-c3ccco3)nc3ccccc23)c(N)n(Cc2ccccc2)c1=O	1.4	-2.3	-13.2	nt	61.3*
CCCCN(CCCC)C(=O)C[n+]1cccc(/C=N/O)c1	2.3	-0.2	-14.0	6.5	21.6
CCCCCCOc1ccc(N2C(=O)CC(N(CCc3ccc(S(N)(=O)=O)cc3)C(C)=O)C2=O)cc1 (stereo not given)	-2.7	-0.8	-11.4	nt	1.8
COc1ccc(C)cc1NC(=O)C(OC(=O)CNC(=O)c1ccc(Br)cc1)c1ccccc1 (stereo not given)	-2.2	35.6	10.2	5.5	0.0
O=C(O)c1ccc2c(c1)[C@@H]1C=CC[C@@H]1[C@H](c1ccccn1)N2	1.7	-18.5	nt	nt	35.5
Cc1ccc2nc(-c3ccc(NC(=O)CNC4CC4)cc3)sc2c1	1.8	-33.4	80.3*	-21.7	18.5
COC(=O)/C=C1\NCCNC1=O	-0.2	-23.9	-8.0	-0.1	-7.5
O=C(c1ccccc1)c1coc2ccc(O)c(Cl)c12	0.8	4.9	92.0*	-3.4	1.5
COc1cc(/C=C/c2nnc3c4ccccc4ncn23)cc(OC)c1OC	1.8	-30.5	2.3	-5.2	1.4
O=C(CSCc1ccccc1Br)N/N=C/c1ccccc1C(=O)O	-1.4	3.9	82.9*	-1.5	5.9
Cc1cc(C)n(-c2nnc(C)n2N)n1	-1.6	-2.8	43.7	-12.8	2.0
CC(=O)CC(=O)Nc1ccc(Nc2ccccc2)cc1	0.2	-9.6	-39.9	7.4	3.9
CCCCCCCCCCCCCCCC[n+]1ccc(/C=N/O)cc1	-2.8	46.9	99.2*[fluorescence artefact?]	-19.8	112.1*
Cc1cnc([N+](=O)[O-])n1CCOC(=O)NC(=O)c1ccccc1	2.9	-14.0	-7.6	-12.3	22.6
CCN1CCN(Cc2ccc(NC(=O)c3ccc(C)c(NC(=O)N4CCNC4=O)c3)cc2C(F)(F)F)CC1	nt	2.0	-0.9	-0.2	28.1
O=C1C2C3C=CC(C2C(=O)N1c1ccc(O)cc1)C1C2C(=O)N(c4ccc(O)cc4)C(=O)C2C31 (stereo not given)	-0.3	-9.7	-0.2	nt	23.0
Cc1c(NC(=O)CN2CC(C)OC(C)C2)c(=O)n(-c2ccccc2)n1C (stereo not given)	0.2	5.7	85.8*	-15.4	0.1
Cc1ccc2c(c1)sc1ncc(NC(=O)c3ccc(F)cc3)c(=O)n12	3.4	-21.9	5.7	-15.9	4.9
CC1(C)Cc2c(sc3[nH]c(=S)[nH]c(=O)c23)CO1	-1.6	-31.1	6.3	-14.3	16.5
COc1ccc(-c2ccc3c(N)c(C(=O)NC(C)C)sc3n2)cc1OC	-0.8	-38.2	-1.3	-9.5	-6.1
Nc1c2c(nc3sc4c(c13)CCCC4)CCCCCC2	0.6	5.7	5.9	5.2	58.6*
CC(=O)c1ccc(Nc2cc(C)nc3ccccc23)cc1	5.9	-56.2	-6.6	-19.1	5.5
O=S(=O)(Nc1cccc(-c2nc3cccnc3s2)c1)c1ccc2c(c1)OCCO2	1.6	-10.8	-2.6	-3.4	2.4
CCCNC(=O)CN1C(=O)NC(CCSC)C1=O (stereo not given)	-1.1	-8.2	-4.9	-4.7	-0.3

Compound activity: PubChem, several laboratories
